In ChEMBL document CHEMBL1142292, “Synthesis and biological activity of novel peptide mimetics as melanocortin receptor agonists” (Bioorg Med Chem Lett, 2008) one finds Ki and EC50 data, which are given here for 6 molecules.

Assay [1] addresses T1, Melanocyte-stimulating hormone receptor (Homo sapiens, UniProt Q01726). The assay can be described thus: Displacement of europium labeled NDP-alpha-MSH from human MC1 receptor expressed in HEK293 cells. Type of assay: cell-based. In short, it runs like this:
(§1)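 HEK293 cells stably transfected with each human receptor subtype; competing unlabeled ligands displace a constant concentration of europium-labeled NDP-α-MSH, read by time-resolved fluorometry; IC50 and Ki calculated.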

In assay [2] the target is T2, Melanocortin receptor 4 (Homo sapiens, UniProt P32245). The assay can be described thus: Displacement of europium labeled NDP-alpha-MSH from human MC4 receptor expressed in HEK293 cells. Format: cell-based. In short, it runs like this: as §1
The target of assay [3] is T1, Melanocyte-stimulating hormone receptor. Briefly: Agonist activity at human MC1 receptor expressed in HEK293 cells. Format: functional, cell-based. In short, it runs like this: (§2)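 HEK293 cells stably transfected with the receptor subtype and a CRE-luciferase reporter; cells assayed in 96-well format for luciferase activity. Response expressed as percent of maximal activity (Emax) of NDP-MSH (MT-I) reference agonist.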

Assay [4] addresses T3, Melanocortin receptor 3 (Homo sapiens, UniProt P41968). The assay can be described thus: Displacement of europium labeled NDP-alpha-MSH from human MC3 receptor expressed in HEK293 cells. Type of assay: cell-based. The method, boiled down: as §1
In assay [5] the target is T3, Melanocortin receptor 3. The assay can be described thus: Agonist activity at human MC3 receptor expressed in HEK293 cells. Format: functional, cell-based. In short, it runs like this:
as §2

Assay [6] has as its target T2, Melanocortin receptor 4. The assay can be described thus: Agonist activity at human MC4 receptor expressed in HEK293 cells. Format: functional, cell-based. In short, it runs like this:
as §2

Some results are limits rather than exact numbers.

T1 sequence (Q01726 whole entry): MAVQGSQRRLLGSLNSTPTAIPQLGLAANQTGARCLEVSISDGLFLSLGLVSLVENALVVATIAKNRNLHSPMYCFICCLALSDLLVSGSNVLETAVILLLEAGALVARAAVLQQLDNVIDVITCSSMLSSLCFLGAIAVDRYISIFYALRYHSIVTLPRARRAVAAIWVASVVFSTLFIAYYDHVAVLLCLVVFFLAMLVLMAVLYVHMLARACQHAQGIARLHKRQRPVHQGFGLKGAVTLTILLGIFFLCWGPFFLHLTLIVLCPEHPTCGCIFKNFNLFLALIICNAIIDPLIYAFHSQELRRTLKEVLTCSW
T3 sequence (P41968 whole entry): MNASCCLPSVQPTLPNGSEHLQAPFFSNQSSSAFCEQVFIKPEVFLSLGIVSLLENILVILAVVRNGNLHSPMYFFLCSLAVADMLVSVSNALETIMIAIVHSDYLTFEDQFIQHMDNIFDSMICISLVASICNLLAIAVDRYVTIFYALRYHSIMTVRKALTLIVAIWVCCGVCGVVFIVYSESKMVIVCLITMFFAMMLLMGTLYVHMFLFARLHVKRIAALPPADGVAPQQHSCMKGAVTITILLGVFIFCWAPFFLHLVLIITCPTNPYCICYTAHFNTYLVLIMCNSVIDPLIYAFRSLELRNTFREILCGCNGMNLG
T2 sequence (P32245 whole entry): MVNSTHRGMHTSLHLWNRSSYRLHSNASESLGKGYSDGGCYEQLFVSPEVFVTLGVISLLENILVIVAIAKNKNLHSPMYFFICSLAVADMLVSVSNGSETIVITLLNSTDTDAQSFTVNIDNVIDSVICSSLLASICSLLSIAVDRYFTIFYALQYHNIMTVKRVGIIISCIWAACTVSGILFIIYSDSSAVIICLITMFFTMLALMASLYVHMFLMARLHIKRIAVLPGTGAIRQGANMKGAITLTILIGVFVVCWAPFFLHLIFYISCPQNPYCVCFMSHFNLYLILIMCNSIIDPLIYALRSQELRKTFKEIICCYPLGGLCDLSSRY

On to `N[C@H](Cc1ccc(Cl)cc1)C(=O)N1CCC(Cn2cncn2)(C2CCCCC2)CC1`, for which the inhibition constant Ki in assay [1] was greater than 10 µM; at Melanocortin receptor 4 [2] it was 0.023 µM; on Melanocortin receptor 3 [4], 2.3 µM. In addition, the EC50 in assay [3] amounted to 2 µM; at Melanocortin receptor 3 [5], 0.23 µM; on Melanocortin receptor 4 [6] it was 0.016 µM.
For the molecule `N[C@H](Cc1ccc(F)cc1)C(=O)NCCC(Cn1cncn1)C1CCCCC1` (some centres undefined), the Ki in assay [1] was greater than 25 µM; on Melanocortin receptor 4 [2] it was greater than 50 µM; at Melanocortin receptor 3 [4] it was 4.5 µM. In addition, the 50% effective concentration (EC50) was greater than 25 µM in assay [3], greater than 50 µM on Melanocortin receptor 3 [5] and greater than 25 µM at Melanocortin receptor 4 [6].
In the case of `NC(N)=NCCC[C@H](Cc1ccccc1)NC(=O)[C@H](N)Cc1ccc(F)cc1`, the Ki in assay [1] is greater than 25 µM; on Melanocortin receptor 4 [2], 4.2 µM; on Melanocortin receptor 3 [4] it was 3.5 µM. In addition, the EC50 on Melanocortin receptor 3 [5] and on Melanocortin receptor 4 [6] was greater than 100 µM each time.
As for `NC(N)=NCCC[C@@H](CN1CCCCC1)NC(=O)[C@H](N)Cc1ccc(F)cc1`, the Ki (in assay [1]; at Melanocortin receptor 4 [2]; at Melanocortin receptor 3 [4]) was greater than 100 µM throughout. In addition, the EC50 was greater than 50 µM in assay [3], greater than 100 µM at Melanocortin receptor 3 [5] and greater than 100 µM on Melanocortin receptor 4 [6].
As to `N=C(N)NCCC[C@H](CC1CCCCC1)NC(=O)[C@H](N)Cc1ccc(F)cc1`, the inhibition constant Ki is 6.7 µM on Melanocortin receptor 4 [2] and 9.1 µM on Melanocortin receptor 3 [4]. In addition, the half-maximal effective concentration (EC50) is greater than 25 µM in assay [3], greater than 15 µM on Melanocortin receptor 3 [5] and greater than 50 µM at Melanocortin receptor 4 [6].
In the case of `N=C(N)NCCC[C@H](NC(=O)[C@H](N)Cc1ccc(F)cc1)C(=O)N1CCCCC1`, the inhibitory constant (Ki) is greater than 100 µM in assay [1], greater than 25 µM at Melanocortin receptor 4 [2] and greater than 100 µM on Melanocortin receptor 3 [4]. Besides, the results for the EC50 (in assay [3]; at Melanocortin receptor 3 [5]; on Melanocortin receptor 4 [6]) were greater than 50 µM, greater than 25 µM and greater than 50 µM, respectively.
